From ChEMBL document CHEMBL1122622, “Carbocyclic analogues of xylofuranosylpurine nucleosides. Synthesis and antitumor activity” (J Med Chem, 1984)

Legend:
Mus musculus [1] = assay: Compound was evaluated for the in vivo antitumor activity against p388 leukemia cells after injecting the compound intraperitoneally at a dose of 5 mg/kg in mice; format: functional; details: route intraperitoneal
Procedure, shortened: (§1)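 BDF1 male mice, eight per group, implanted ip with 10⁶ P388 leukemia cells. Drug given ip in 0.5 mL saline. Schedules varied between groups; the 100 mg/kg/day regimen was dosed qd 1-9.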

Mus musculus [2] = assay: Compound was evaluated for the in vivo antitumor activity against p388 leukemia cells after injecting the compound intraperitoneally at a dose of 2 mg/kg in mice; format: functional; details: route intraperitoneal; procedure, shortened: as §1
Mus musculus [3] = assay: Compound was evaluated for the in vivo antitumor activity against P388 leukemia cells after injecting the compound intraperitoneally at a dose of 2 mg/kg in mice (treatment schedule 1-9 days); format: functional; details: route intraperitoneal; procedure, shortened: as §1
Mus musculus [4] = assay: (§2) Compound was evaluated for the in vivo antitumor activity against P388 leukemia cells after injecting the compound intraperitoneally at a dose of 5 mg/kg in mice; format: functional; details: route intraperitoneal; procedure, shortened: as §1
Mus musculus [5] = assay: Compound was evaluated for the in vivo antitumor activity against P388 leukemia cells after injecting the compound intraperitoneally at a dose of 50 mg/kg in mice; format: functional; details: route intraperitoneal; procedure, shortened: as §1
Mus musculus [6] = assay: Compound was evaluated for the in vivo antitumor activity against P388 leukemia cells after injecting the compound intraperitoneally at a dose of 1 mg/kg in mice; format: functional; details: route intraperitoneal; procedure, shortened: as §1
Mus musculus [7] = assay: as §2; format: functional; details: route intraperitoneal; procedure, shortened: as §1; remark: listed apart in the source
[8] = target: Adenosine deaminase (Bos taurus) (UniProt P56658); assay: Compound was evaluated for competitive inhibition of adenosine deaminase and expressed as Ki
Chain of Adenosine deaminase (Bos taurus) (P56658 whole entry, looked up): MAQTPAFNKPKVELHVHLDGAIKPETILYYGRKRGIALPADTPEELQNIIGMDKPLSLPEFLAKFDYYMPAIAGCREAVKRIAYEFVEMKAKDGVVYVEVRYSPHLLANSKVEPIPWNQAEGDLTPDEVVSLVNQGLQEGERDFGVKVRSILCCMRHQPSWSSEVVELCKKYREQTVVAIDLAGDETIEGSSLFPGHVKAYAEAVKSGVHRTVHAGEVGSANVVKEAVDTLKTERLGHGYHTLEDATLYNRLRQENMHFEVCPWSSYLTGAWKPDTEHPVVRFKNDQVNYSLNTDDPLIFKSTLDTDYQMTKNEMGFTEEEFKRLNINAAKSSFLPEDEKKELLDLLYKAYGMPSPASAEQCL

Mus musculus [9] = species on record: Mus musculus; assay: Effective dose by 50% was evaluated; format: functional
Procedure, shortened: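 P388 mouse lymphoid leukemia cells were grown in culture in the presence of the compound, and the concentration giving 50% effect on growth was taken as the ED₅₀.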

`Nc1ncnc2c1nnn2C1CC(CO)C(O)C1O` (configuration not stated) showed a T/C (Mus musculus [1]) of 173%, a T/C (Mus musculus [2]) of 149% and a Survival time (Mus musculus [3]) of 16.1 days. The Survival time (Mus musculus [4]) was 18.4 days, the Survival time (Mus musculus [5]) was 19.5 days and the T/C (Mus musculus [5]) was 226%. For the same compound, the Survival time (Mus musculus [6]) was 13.9 days, the T/C (Mus musculus [6]) was 128% and the Survival time (Mus musculus [7]) was 17.9 days. For the same compound, the T/C (Mus musculus [7]) was 175%.
In the case of `Nc1ncnc2c1ncn2[C@@H]1C[C@H](CO)[C@@H](O)[C@H]1O` [ARISTEROMYCIN], the Ki [8] is reported as 9.9 µM and the ED50 (Mus musculus [9]) is reported as 67 µM.
